Assay [1] deals with S. cerevisiae β′-COP(1–814)/α-COP(642–818) dimer (S. cerevisiae) (UniProt P41811). Kind of assay: ITC.
The target of assay [2] is T1, α‐COP (Schizosaccharomyces pombe, UniProt Q96WV5, F197K/I192K/L181K/L185K/L196K).
T1 sequence (Q96WV5 1-327 L181K/L185K/I192K/L196K/F197K): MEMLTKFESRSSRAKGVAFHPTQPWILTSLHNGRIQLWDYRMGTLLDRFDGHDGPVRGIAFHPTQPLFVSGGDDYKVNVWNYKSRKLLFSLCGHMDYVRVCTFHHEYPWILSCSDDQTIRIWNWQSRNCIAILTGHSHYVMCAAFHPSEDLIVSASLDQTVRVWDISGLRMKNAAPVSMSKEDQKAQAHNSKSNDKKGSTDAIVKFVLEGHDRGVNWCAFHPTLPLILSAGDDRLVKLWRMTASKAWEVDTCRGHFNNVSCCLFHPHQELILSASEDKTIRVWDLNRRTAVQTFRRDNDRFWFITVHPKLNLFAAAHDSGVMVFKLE
Kind of assay: Isothermal calorimetry. It counts as binding, S. pombe. The settings on record: from ITC Kd values for α‐COP and β′‐COP. In outline:
(§1)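 Synthetic peptides and protein were dialysed overnight into the same 20 mM Tris–HCl pH 7.5, 150 mM NaCl. α-COP target: quintuple-mutant S. pombe α-COP(1–327), His-Smt3-tagged, E. coli-expressed, tag cleaved. β′-COP target: S. cerevisiae β′-COP(1–814)/α-COP C-terminal fragment dimer from Hi-5 insect cells. Ratios are taken from the Kd values.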

Assay [3] has as its target T2, β′‐COP (Saccharomyces cerevisiae, UniProt P41811).
T2 sequence (P41811 1-814): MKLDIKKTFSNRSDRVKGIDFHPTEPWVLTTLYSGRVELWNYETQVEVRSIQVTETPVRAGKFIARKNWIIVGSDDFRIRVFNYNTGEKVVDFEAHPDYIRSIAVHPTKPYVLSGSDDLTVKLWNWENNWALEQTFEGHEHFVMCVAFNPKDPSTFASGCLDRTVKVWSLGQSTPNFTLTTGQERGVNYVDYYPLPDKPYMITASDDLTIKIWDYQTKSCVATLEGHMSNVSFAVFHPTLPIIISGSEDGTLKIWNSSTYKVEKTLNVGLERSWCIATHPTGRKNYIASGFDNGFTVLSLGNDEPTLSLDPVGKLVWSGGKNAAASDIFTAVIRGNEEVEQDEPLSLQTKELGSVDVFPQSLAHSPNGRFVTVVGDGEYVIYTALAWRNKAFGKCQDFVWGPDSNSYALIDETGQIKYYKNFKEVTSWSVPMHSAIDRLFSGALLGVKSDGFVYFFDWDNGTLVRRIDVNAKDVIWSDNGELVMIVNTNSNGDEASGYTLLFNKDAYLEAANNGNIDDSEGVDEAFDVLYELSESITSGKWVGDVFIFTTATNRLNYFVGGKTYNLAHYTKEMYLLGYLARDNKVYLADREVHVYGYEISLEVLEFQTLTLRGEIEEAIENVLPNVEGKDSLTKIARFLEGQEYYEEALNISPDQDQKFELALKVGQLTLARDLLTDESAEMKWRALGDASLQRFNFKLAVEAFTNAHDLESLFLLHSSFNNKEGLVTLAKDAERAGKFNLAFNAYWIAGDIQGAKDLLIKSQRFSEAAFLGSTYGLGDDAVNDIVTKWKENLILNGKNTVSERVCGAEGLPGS
T2 sequence (P53622 642-818 partner limits assumed): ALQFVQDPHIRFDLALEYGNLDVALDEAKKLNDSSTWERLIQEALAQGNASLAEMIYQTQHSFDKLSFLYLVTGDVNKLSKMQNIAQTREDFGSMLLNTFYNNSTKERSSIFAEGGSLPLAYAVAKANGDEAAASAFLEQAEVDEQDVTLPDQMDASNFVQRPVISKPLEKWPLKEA
Kind of assay: Isothermal calorimetry. Conditions: ITC; relative to TFKKTN (yWbp1) peptide. It counts as binding, S. cerevisiae. The gist of the method:
as §1

Assay [4] has as its target T3, S. cerevisiae β′-COP(1–814)/α-COP(642–818) dimer (S. cerevisiae, UniProt P41811 1-814; P53622 642-818).
T3 sequence (looked up) 1: T2 sequence (P41811 1-814)
T3 sequence (looked up) 2: T2 sequence (P53622 642-818 partner limits assumed)
Kind of assay: pull-down.

In assay [5] the target is T4, S. cerevisiae α-COP(1–818)/β′-COP(651–814) dimer (S. cerevisiae, UniProt P53622 1-818; P41811 651-814).
T4 sequence (looked up) 1: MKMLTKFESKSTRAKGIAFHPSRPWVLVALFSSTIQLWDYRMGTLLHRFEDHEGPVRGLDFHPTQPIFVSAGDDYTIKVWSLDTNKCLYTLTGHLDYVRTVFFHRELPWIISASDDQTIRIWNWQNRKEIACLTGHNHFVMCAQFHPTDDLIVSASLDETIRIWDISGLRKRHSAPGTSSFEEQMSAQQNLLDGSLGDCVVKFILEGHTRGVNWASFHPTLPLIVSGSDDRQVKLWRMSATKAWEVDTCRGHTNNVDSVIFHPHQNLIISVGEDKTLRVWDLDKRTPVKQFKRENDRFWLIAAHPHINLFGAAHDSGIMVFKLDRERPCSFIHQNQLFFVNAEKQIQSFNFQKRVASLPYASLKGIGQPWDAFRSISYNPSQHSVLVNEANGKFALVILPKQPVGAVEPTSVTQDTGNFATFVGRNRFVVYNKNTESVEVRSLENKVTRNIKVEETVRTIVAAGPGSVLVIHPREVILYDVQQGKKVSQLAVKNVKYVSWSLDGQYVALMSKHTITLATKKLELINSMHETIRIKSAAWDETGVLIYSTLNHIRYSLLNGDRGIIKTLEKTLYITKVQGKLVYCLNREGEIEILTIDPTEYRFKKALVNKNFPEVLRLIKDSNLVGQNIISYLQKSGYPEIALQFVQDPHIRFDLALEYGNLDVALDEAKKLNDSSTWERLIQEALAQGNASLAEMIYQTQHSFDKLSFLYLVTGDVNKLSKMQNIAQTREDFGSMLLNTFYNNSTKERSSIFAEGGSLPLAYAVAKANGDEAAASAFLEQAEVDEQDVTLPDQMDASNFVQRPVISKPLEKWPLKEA
T4 sequence (looked up) 2: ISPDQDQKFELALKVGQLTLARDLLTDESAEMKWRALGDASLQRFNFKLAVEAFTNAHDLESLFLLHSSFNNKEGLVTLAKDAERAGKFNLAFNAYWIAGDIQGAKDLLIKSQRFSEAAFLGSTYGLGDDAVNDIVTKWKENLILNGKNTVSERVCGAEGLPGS
In words: pull-down.

The target of assay [6] is T5, S. cerevisiae β′-COP N-terminal β-propeller domain (residues 1–301) (S. cerevisiae, UniProt P41811 1-301).
T5 sequence (looked up): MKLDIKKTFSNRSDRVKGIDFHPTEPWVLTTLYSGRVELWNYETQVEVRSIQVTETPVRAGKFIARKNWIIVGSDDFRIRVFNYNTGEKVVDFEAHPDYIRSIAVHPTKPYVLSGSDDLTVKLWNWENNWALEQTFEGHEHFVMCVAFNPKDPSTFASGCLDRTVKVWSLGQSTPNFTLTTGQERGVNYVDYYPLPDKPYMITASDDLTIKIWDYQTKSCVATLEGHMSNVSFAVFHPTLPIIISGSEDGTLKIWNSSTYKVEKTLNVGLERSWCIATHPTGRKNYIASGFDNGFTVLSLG
Kind of assay: crystal structure.

In assay [7] the target is T3, S. cerevisiae …. In words: ITC.

With yeast Wbp1 variant peptide TFKKSN, the fold tighter binding than KKTN in assay [1] stood at 1.8 fold. For TFKKSN, in assay [2], the “ratio of affinities of α‐COP and β′‐COP: factor by which the motif favours α‐COP” value came to 2.2. The “binds more tightly than KKTN to β′‐COP by a factor” value in assay [3] is given as 1.8 fold.

As to KYKSRRSFIDEKKMP (domain or fragment, adenovirus, UniProt P68978 145-159, looked up) [GST fused to the cytoplasmic region of adenoviral E19 protein (KKxx motif)], the binding result in assay [4] and in assay [5] was “binds” throughout.

Turning to FEKVHVQ [porcine epidemic diarrhoea virus spike protein peptide FEKVHVQ], in assay [6], the binding result was “binds”. Molecule FEAKKLV [p25 peptide FEAKKLV] registered a Kd in assay [7] of 27.7 µM. The same measure, in the same setting: under GARKLD [Scyl1 peptide GARKLD] stands 20.4 µM; under RRSFIDEKKMP [adenoviral E19 protein peptide RRSFIDEKKMP], 49 µM. In the case of PEKPHSD [Insig-1 peptide PEKPHSD], the binding result in assay [6] and in assay [7] was “binds” in each case. With RIRQEIIKTKLL (domain or fragment, yeast, UniProt P43555 434-445, looked up) [GST fused to the cytoplasmic region of Emp47p (KxKxx motif)], the binding result in assay [4] and in assay [5] was “binds” throughout. Take AEKSHQE [Insig-2 peptide AEKSHQE]: the binding result in assay [6] and in assay [7] was “binds” each time. For IKTKLL [Emp47p peptide IKTKLL], binding in assay [7] was put at a Kd of 22.5 µM. Take TFKKTN [yeast Wbp1 peptide TFKKTN]: the Kd in assay [7] came out at 171 µM. For the molecule RHLKSFFEAKKLV (domain or fragment, UniProt Q9BVK6 223-235, looked up) [GST fused to the cytoplasmic region of p25 (KKxx motif)], the binding result in assay [4] and in assay [5] was “binds” in each case. Turning to EKEKSD [human Wbp1 (OST48) peptide EKEKSD], the dissociation constant (Kd) in assay [7] was found to be 3.4 µM.

For the origin of these results see publication PMC3616288 (The EMBO Journal, 2013).
